ChEMBL document CHEMBL4813940, “Design, synthesis and biological evaluation of novel benzoxaborole derivatives as potent PDE4 inhibitors for topical treatment of atopic dermatitis” (Eur J Med Chem, 2021)

Tests used:
[1] = biological target: T1, 3',5'-cyclic-AMP phosphodiesterase 4B (Homo sapiens, UniProt Q07343); test: Inhibition of PDE4B (unknown origin) assessed as hydrolysis of [3H]-cGMP into [3H]-GMP incubated for 30 mins by scintillation of proximity assay; conditions: in the assay text read “[3H]-cAMP into [3H]-AMP” for “[3H]-cGMP into [3H]-GMP”
T1 sequence (Q07343 whole entry): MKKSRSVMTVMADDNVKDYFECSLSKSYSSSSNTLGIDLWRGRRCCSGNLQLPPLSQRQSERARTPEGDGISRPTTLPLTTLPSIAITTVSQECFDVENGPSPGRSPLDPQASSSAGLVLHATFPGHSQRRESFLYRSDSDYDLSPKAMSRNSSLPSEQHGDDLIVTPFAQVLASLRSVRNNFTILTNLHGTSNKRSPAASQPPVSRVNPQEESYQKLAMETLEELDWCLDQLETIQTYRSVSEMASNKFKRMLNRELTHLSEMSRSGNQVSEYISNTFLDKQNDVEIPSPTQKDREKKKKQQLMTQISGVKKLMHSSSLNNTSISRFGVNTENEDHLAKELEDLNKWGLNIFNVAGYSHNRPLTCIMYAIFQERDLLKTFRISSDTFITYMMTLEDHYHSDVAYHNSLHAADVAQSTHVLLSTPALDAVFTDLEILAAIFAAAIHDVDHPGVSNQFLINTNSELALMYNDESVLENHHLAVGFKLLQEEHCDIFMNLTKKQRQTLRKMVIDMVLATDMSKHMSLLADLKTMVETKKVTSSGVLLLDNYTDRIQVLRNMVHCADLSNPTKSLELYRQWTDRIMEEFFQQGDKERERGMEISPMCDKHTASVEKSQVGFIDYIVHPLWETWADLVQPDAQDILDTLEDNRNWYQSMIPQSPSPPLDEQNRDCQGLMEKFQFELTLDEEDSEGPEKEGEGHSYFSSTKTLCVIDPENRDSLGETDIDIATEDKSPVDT
In short: (§1)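 Scintillation proximity assay of [3H]-cAMP or [3H]-cGMP hydrolysis to [3H]-AMP or [3H]-GMP. Enzyme was diluted to 1–2 nM in 50 mM Tris pH 7.5, 8.3 mM MgCl2 and 1.7 mM EGTA. Reaction was started by adding enzyme, test solution and radiolabelled substrate, then incubated at 30 °C for 30 min and stopped with SPA beads. Run in duplicate.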

[2] = tested on: Mus musculus; test: Antiinflammatory activity against PMA-induced ICR mouse ear oedema model assessed as reduction in ear swelling at 1 mg/ear topically administered and measured after 4 hrs; type: functional
In short: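 Male ICR mice, 8 weeks old. The sample was applied topically to the right ear at 1.0 mg/ear in ethanol before PMA. After 4 h the mice were killed by cervical dislocation and both ears were measured with a micrometer. Oedema was the thickness difference between the ears; inhibition was the percent reduction versus the model group.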

[3] = biological target: T1, 3',5'-cyclic-AMP phosphodiesterase 4B; test: Inhibition of PDE4B (unknown origin) assessed as hydrolysis of [3H]-cAMP into [3H]-AMP incubated for 30 mins by scintillation of proximity assay
[4] = biological target: cAMP and cAMP-inhibited cGMP 3',5'-cyclic phosphodiesterase 10A (Homo sapiens, UniProt Q9Y233); test: Inhibition of PDE10A (unknown origin); in short: as §1
Sequence of cAMP and cAMP-inhibited cGMP 3',5'-cyclic phosphodiesterase 10A (Q9Y233 whole entry): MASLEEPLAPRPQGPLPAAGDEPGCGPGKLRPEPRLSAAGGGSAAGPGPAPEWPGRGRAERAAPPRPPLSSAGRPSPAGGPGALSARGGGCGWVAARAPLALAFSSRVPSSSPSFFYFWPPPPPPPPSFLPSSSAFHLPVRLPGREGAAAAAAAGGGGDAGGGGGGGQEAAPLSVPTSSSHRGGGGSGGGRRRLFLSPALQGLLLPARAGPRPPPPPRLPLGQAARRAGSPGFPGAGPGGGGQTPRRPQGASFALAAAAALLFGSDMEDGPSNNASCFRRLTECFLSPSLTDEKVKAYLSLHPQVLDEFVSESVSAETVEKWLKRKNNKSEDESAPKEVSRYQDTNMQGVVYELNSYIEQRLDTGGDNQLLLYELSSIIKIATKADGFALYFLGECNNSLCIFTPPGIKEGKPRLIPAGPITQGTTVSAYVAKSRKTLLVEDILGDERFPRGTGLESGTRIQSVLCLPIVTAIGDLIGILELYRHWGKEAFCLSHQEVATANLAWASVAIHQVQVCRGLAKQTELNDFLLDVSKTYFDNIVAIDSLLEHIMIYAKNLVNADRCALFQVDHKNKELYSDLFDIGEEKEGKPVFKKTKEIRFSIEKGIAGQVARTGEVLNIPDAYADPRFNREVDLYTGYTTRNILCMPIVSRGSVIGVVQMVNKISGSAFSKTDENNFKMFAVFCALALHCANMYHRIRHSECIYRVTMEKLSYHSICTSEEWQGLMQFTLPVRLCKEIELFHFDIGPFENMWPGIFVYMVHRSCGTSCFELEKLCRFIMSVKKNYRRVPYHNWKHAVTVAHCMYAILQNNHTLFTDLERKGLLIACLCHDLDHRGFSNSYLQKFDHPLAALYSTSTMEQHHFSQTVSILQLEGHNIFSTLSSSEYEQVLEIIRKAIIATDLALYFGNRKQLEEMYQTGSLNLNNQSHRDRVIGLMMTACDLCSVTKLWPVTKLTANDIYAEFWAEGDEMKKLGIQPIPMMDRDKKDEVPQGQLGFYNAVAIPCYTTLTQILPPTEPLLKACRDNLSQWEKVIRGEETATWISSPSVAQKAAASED

[5] = species on record: Homo sapiens; test: Selectivity index, ratio of IC50 for PDE1B (unknown origin) to IC50 for PDE4B (unknown origin)
[6] = biological target: cGMP-inhibited 3',5'-cyclic phosphodiesterase 3B (Homo sapiens, UniProt Q13370); test: Inhibition of PDE3B (unknown origin); in short: as §1
Sequence of cGMP-inhibited 3',5'-cyclic phosphodiesterase 3B (Q13370 whole entry): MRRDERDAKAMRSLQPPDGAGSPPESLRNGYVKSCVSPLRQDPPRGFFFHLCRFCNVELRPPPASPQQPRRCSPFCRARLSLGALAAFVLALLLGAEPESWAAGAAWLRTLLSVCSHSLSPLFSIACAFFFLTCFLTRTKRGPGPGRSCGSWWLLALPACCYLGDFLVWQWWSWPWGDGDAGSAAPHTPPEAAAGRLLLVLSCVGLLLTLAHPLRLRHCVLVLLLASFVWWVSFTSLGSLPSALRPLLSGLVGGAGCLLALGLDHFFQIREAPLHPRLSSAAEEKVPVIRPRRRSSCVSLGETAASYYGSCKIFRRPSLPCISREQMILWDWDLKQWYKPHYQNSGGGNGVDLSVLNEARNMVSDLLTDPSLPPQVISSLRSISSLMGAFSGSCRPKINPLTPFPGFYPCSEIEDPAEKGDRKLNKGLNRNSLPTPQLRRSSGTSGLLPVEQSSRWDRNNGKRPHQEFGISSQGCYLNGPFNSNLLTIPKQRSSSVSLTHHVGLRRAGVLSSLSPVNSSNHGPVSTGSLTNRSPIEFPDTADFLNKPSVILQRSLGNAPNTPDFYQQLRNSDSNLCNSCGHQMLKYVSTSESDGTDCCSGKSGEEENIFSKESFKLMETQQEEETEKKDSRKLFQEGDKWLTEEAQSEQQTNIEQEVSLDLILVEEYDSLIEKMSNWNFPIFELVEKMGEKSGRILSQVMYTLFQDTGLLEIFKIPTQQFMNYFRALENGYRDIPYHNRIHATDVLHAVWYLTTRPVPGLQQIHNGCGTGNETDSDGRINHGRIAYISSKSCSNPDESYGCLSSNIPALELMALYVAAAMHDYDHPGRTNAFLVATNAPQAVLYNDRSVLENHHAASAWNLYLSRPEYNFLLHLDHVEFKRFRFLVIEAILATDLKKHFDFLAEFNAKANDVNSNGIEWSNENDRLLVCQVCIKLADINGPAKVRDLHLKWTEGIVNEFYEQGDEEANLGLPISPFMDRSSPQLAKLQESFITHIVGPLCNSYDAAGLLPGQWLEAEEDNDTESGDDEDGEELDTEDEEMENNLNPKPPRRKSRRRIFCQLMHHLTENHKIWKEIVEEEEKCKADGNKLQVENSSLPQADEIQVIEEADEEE

[7] = tested on: Mus musculus; test: Antiinflammatory activity against calcipotriol-induced atopic dermatitis mouse model assessed as swelling inhibition by measuring thickness of left ear at 30 mg/kg for 14 days (RVB = 0.26 +/- 0.01 mm); type: functional; conditions: time 14 day
In short: (§2)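 Ointment was applied to the dorsal side of the left ear twice daily (30 mg/kg) for 14 days; the normal group received ethanol. On day 17 the mice were anaesthetized with 10% chloral hydrate and ear thickness was measured with a micrometer. Percent inhibition of the inflammatory reaction was calculated against untreated animals.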

[8] = tested on: Mus musculus; test: Antiinflammatory activity against calcipotriol-induced atopic dermatitis mouse model assessed as swelling inhibition by measuring thickness of right ear at 30 mg/kg for 14 days (RVB = 0.55 +/- 0.06 mm); type: functional; conditions: time 14 day; in short: as §2
[9] = biological target: Dual specificity calcium/calmodulin-dependent 3',5'-cyclic nucleotide phosphodiesterase 1B (Homo sapiens, UniProt Q01064); test: Inhibition of PDE1B (unknown origin); in short: as §1
Sequence of Dual specificity calcium/calmodulin-dependent 3',5'-cyclic nucleotide phosphodiesterase 1B (Q01064 whole entry): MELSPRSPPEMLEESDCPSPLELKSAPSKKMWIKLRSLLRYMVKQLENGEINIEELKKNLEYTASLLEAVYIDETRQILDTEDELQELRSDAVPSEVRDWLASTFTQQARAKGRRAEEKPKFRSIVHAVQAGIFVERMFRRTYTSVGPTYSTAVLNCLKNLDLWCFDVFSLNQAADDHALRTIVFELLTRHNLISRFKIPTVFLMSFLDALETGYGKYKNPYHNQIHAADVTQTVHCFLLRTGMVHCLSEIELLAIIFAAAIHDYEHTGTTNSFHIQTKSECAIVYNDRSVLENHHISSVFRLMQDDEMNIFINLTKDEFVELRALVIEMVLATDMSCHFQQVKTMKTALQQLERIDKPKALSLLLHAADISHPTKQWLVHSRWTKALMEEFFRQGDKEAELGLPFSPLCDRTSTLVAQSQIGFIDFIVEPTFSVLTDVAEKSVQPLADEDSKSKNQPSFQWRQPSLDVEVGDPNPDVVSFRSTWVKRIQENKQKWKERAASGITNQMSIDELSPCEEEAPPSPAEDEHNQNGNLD

[10] = biological target: Dual specificity calcium/calmodulin-dependent 3',5'-cyclic nucleotide phosphodiesterase 1A (Homo sapiens, UniProt P54750); test: Inhibition of PDE1A (unknown origin); in short: as §1
Sequence of Dual specificity calcium/calmodulin-dependent 3',5'-cyclic nucleotide phosphodiesterase 1A (P54750 whole entry): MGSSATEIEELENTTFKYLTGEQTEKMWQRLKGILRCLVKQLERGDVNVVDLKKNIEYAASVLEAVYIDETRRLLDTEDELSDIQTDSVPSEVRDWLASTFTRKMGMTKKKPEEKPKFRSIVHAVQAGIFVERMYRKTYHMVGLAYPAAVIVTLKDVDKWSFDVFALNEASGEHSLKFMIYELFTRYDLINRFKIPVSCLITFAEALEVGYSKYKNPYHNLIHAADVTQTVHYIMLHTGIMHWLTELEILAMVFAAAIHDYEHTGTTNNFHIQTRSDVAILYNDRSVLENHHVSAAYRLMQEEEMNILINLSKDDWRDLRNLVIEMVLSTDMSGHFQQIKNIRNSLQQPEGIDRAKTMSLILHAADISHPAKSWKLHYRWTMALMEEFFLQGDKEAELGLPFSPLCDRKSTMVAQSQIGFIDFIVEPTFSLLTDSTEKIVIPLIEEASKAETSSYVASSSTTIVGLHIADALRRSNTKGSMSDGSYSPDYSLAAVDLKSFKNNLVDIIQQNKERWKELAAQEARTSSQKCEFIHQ

[11] = species on record: Homo sapiens; test: Selectivity index, ratio of IC50 for PDE5A (unknown origin) to IC50 for PDE4B (unknown origin)
[12] = Toxicity in Sprague-Dawley rat assessed as blood glucose at 400 to 700 mg/kg, po for 14 days; type: organism-based; conditions: in vivo, 336 h, dose 400-700 mg/kg, time 14 day
[13] = tested on: Mus musculus; test: Antiinflammatory activity against calcipotriol-induced atopic dermatitis mouse model assessed as swelling inhibition at 30 mg/kg for 14 days; type: functional; set-up: scale not given: the % may be the effect or the level left; conditions: time 14 day; in short: as §2
[14] = Toxicity in Sprague-Dawley rat assessed as ALT at 400 to 700 mg/kg, po for 14 days; type: organism-based; conditions: in vivo, 336 h, dose 400-700 mg/kg, time 14 day
[15] = Phototoxicity in albino guinea pig assessed as skin reaction score at 5 mg/kg topical treatment irradiated with 4.2 mw/cm2 UVA for 40 mins and measured after 24 hrs day of light irradiation by H and E staining based microscopic analysis; type: organism-based, Cavia porcellus; conditions: in vivo, topical_or_ocular
In short: (§3)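 Albino guinea pigs (250–300 g) were randomized into 5 groups. Four 2 cm × 2 cm depilated areas beside the spine were prepared 24 h before dosing, and 0.2 mL of test substance was applied. Animals were restrained and exposed to UVA for 40 min. Erythema, eschar and oedema were scored visually at 1, 24, 48 and 72 h. Skin taken at 72 h was formalin-fixed, H&E-stained and read by a pathologist.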

[16] = Phototoxicity in albino guinea pig assessed as skin reaction score at 10 mg/kg topical treatment irradiated with 4.2 mw/cm2 UVA for 40 mins and measured after 24 hrs day of light irradiation by H and E staining based microscopic analysis; type: organism-based, Cavia porcellus; conditions: in vivo, topical_or_ocular; in short: as §3
[17] = species on record: Homo sapiens; test: Selectivity index, ratio of IC50 for PDE7A (unknown origin) to IC50 for PDE4B (unknown origin)
[18] = Toxicity in Sprague-Dawley rat assessed as systemic toxicity at 700 mg/kg, po for 14 days; type: organism-based; conditions: in vivo, 336 h, time 14 day
In short: (§4)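 Healthy male and female Sprague-Dawley rats, 8-week-old, randomised to three groups of 6 males + 6 females. Vehicle 1% CMC-Na or 400 and 700 mg/kg given by oral gavage once daily for 14 days. Mortality and clinical signs checked daily; body weight on days 0, 7, 14. Isoflurane euthanasia, macroscopic necropsy, weights of liver, kidney, testis, thymus, heart and lung.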

[19] = biological target: cGMP-specific 3',5'-cyclic phosphodiesterase (Homo sapiens, UniProt O76074); test: Inhibition of PDE5A (unknown origin); in short: as §1
[20] = Toxicity in Sprague-Dawley rat assessed as AST at 400 to 700 mg/kg, po for 14 days; type: organism-based; conditions: in vivo, 336 h, dose 400-700 mg/kg, time 14 day
[21] = Toxicity in Sprague-Dawley rat assessed as death at 700 mg/kg, po for 14 days; type: organism-based; conditions: in vivo, 336 h, time 14 day; in short: as §4
[22] = species on record: Homo sapiens; test: Selectivity index, ratio of IC50 for PDE1C (unknown origin) to IC50 for PDE4B (unknown origin)
[23] = Toxicity in Sprague-Dawley rat assessed as spleen/brain index at 400 to 700 mg/kg, po for 14 days; type: organism-based; conditions: in vivo, 336 h, dose 400-700 mg/kg, time 14 day
In short: (§5)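 Sprague-Dawley rats, 8 weeks old, 6 male and 6 female per group. Dosed by oral gavage once daily for 14 days with 1% CMC-Na vehicle or 400 and 700 mg/kg. Animals were checked daily for mortality and clinical signs, with body weight recorded on days 0, 7 and 14. Rats were then euthanized under isoflurane, necropsied, and their organs weighed.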

[24] = biological target: cGMP-dependent 3',5'-cyclic phosphodiesterase (Homo sapiens, UniProt O00408); test: Inhibition of PDE2A (unknown origin); in short: as §1
[25] = Toxicity in Sprague-Dawley rat assessed as white blood cell count at 400 to 700 mg/kg, po for 14 days; type: organism-based; conditions: in vivo, 336 h, dose 400-700 mg/kg, time 14 day
[26] = species on record: Homo sapiens; test: Selectivity index, ratio of IC50 for PDE3A (unknown origin) to IC50 for PDE4B (unknown origin)
[27] = Toxicity in Sprague-Dawley rat assessed as liver/brain index at 400 to 700 mg/kg, po for 14 days; type: organism-based; conditions: in vivo, 336 h, dose 400-700 mg/kg, time 14 day; in short: as §5
[28] = biological target: High affinity 3',5'-cyclic-AMP phosphodiesterase 7A (Homo sapiens, UniProt Q13946); test: Inhibition of PDE7A (unknown origin); in short: as §1
[29] = species on record: Homo sapiens; test: Selectivity index, ratio of IC50 for PDE1A (unknown origin) to IC50 for PDE4B (unknown origin)
[30] = species on record: Homo sapiens; test: Selectivity index, ratio of IC50 for PDE10A (unknown origin) to IC50 for PDE4B (unknown origin)
[31] = Phototoxicity in albino guinea pig assessed as necrosis at 10 mg/kg topical treatment irradiated with 4.2 mw/cm2 UVA for 40 mins and measured after 24 hrs day of light irradiation by H and E staining based microscopic analysis; type: organism-based, Cavia porcellus; conditions: in vivo, topical_or_ocular, in the assay text read “72 hrs” for “24 hrs”; in short: as §3
[32] = Toxicity in Sprague-Dawley rat assessed as blood pressure at 400 to 700 mg/kg, po for 14 days; type: organism-based; conditions: in vivo, 336 h, dose 400-700 mg/kg, time 14 day
[33] = biological target: Dual specificity calcium/calmodulin-dependent 3',5'-cyclic nucleotide phosphodiesterase 1C (Homo sapiens, UniProt Q14123); test: Inhibition of PDE1C (unknown origin)
Sequence of Dual specificity calcium/calmodulin-dependent 3',5'-cyclic nucleotide phosphodiesterase 1C (Q14123 whole entry): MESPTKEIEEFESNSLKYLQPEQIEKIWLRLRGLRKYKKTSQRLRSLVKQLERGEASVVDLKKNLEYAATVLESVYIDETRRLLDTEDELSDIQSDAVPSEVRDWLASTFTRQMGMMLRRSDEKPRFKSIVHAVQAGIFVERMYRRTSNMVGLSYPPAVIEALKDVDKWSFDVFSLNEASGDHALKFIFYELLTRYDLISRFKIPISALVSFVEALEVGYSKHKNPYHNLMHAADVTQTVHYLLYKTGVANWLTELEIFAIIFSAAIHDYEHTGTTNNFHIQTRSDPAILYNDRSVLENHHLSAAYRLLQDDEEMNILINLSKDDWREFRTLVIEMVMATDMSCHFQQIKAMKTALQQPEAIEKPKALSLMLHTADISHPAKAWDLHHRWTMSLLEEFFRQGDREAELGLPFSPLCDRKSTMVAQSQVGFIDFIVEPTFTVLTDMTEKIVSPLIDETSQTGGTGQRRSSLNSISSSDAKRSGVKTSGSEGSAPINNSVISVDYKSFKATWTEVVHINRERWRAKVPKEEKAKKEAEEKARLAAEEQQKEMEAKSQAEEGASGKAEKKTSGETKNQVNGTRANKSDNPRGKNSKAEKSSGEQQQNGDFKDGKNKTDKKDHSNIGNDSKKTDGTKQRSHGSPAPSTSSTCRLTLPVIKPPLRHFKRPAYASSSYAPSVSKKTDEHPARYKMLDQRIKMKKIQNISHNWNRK
In short: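 For PDE1A, PDE1B and PDE1C, the reaction buffer was also supplemented with 0.2 mM CaCl2 and […]. Otherwise the same SPA run as the other PDEs: [3H]-nucleotide hydrolysis at 30 °C for 30 min, in duplicate.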

[34] = biological target: cGMP-inhibited 3',5'-cyclic phosphodiesterase 3A (Homo sapiens, UniProt Q14432); test: Inhibition of PDE3A (unknown origin); in short: as §1
[35] = biological target: T1, 3',5'-cyclic-AMP phosphodiesterase 4B; test: Inhibition of PDE4B (unknown origin); in short: as §1
[36] = Phototoxicity in albino guinea pig assessed as infiltration of inflammatory cells at 10 mg/kg topical treatment irradiated with 4.2 mw/cm2 UVA for 40 mins and measured after 24 hrs day of light irradiation by H and E staining based microscopic analysis; type: organism-based, Cavia porcellus; conditions: in vivo, topical_or_ocular, in the assay text read “72 hrs” for “24 hrs”; in short: as §3
[37] = Phototoxicity in albino guinea pig assessed as skin reaction score at 24 mg/kg topical treatment irradiated with 4.2 mw/cm2 UVA for 40 mins and measured after 24 hrs day of light irradiation by H and E staining based microscopic analysis; type: organism-based, Cavia porcellus; conditions: in vivo, topical_or_ocular; in short: as §3
[38] = species on record: Homo sapiens; test: Selectivity index, ratio of IC50 for PDE2A (unknown origin) to IC50 for PDE4B (unknown origin)
[39] = species on record: Homo sapiens; test: Selectivity index, ratio of IC50 for PDE3B (unknown origin) to IC50 for PDE4B (unknown origin)

CC1(C)CC(=O)c2ccc(Oc3ccc4c(c3)COB4O)cc2O1
IC50 [1]: 65.5 nM

CCOC(=O)c1cccc2nc(Oc3ccc4c(c3)COB4O)ccc12
inhibition (INH) [2]: 57.69% | IC50 [3]: 17.3 nM

N#Cc1ccc2cc(Oc3ccc4c(c3)COB4O)ccc2c1
IC50 [1]: 25.5 nM

O=C(O)c1cccc2nc(Oc3ccc4c(c3)COB4O)ccc12
IC50 [1]: 124 nM | inhibition (INH) [2]: 45.76%

OB1OCc2cc(Oc3ccc4cc(C(F)(F)F)ccc4n3)ccc21
IC50 [4]: 4520 nM | IC50 [1]: 0.42 nM | Ratio IC50 [5]: 138 | IC50 [6]: 7190 nM | Activity [7]: 0.29 mm | Activity [8]: 0.32 mm | IC50 [9]: 58 nM | IC50 [10]: 64.7 nM | Ratio IC50 [11]: 1950 | Activity [12]: Non-Toxic | Activity [13]: 73.33% | Activity [14]: Non-Toxic | Activity [15]: Non-Toxic | Activity [16]: Non-Toxic | Ratio IC50 [17]: 83 | Activity [18]: Non-Toxic | IC50 [19]: 819 nM | Activity [20]: Non-Toxic | Activity [21]: Non-Toxic | Ratio IC50 [22]: 2060 | Activity [23]: Non-Toxic | IC50 [24]: 120 nM | Activity [25]: Non-Toxic | Ratio IC50 [26]: 19400 | Activity [27]: Non-Toxic | inhibition (INH) [2]: 65.85% | IC50 [28]: 34.7 nM | Ratio IC50 [29]: 154 | Ratio IC50 [30]: 10800 | Activity [31]: Non-Toxic | Activity [32]: Non-Toxic | IC50 [33]: 866 nM | IC50 [34]: 8130 nM | IC50 [35]: 0.42 nM | Activity [36]: Non-Toxic | Activity [37]: Non-Toxic | Ratio IC50 [38]: 286 | Ratio IC50 [39]: 17100

COC(=O)c1cnn2ccc(Oc3ccc4c(c3)COB4O)nc12
IC50 [1]: 46.2 nM

CC(=O)c1cccc2nc(Oc3ccc4c(c3)COB4O)ccc12
inhibition (INH) [2]: 39.56% | IC50 [3]: 3.05 nM

OB1OCc2cc(Oc3ccc4c(C(F)(F)F)cccc4n3)ccc21
IC50 [1]: 6.42 nM | inhibition (INH) [2]: 58.05%
